This passage reports inhibition, Activity and fold change (FC) results from ChEMBL document CHEMBL4334471, “Discovery of 1,8-disubstituted-[1,2,3]triazolo[4,5-c]quinoline derivatives as a new class of Hippo signaling pathway inhibitors” (Bioorg Med Chem Lett, 2019).

Active and inactive are the calls of the source. No cut-off for these calls is given here.

Chain of Transcriptional coactivator YAP1 (Homo sapiens) (P46937 whole entry): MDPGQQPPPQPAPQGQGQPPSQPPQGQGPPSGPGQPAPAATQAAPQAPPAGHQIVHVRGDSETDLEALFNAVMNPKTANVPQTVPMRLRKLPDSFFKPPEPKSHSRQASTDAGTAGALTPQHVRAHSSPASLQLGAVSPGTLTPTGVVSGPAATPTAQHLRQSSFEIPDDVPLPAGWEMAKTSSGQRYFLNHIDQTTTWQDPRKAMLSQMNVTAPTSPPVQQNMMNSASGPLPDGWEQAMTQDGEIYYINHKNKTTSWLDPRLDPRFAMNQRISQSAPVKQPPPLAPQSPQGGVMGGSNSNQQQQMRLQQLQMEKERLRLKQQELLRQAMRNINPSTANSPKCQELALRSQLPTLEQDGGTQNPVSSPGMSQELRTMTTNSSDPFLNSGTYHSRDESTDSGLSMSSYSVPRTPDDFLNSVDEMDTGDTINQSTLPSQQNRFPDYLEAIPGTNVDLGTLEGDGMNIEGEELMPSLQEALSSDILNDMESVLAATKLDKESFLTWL

The subject of the first assay is A549. The assay can be described thus: Inhibition of hippo signalling protein in human A549 cells cotransfected with CTGF promoter-driven firefly luciferase and CMV promoter-driven renilla luciferase gene incubated for 24 hrs by dual-luciferase gene assay. Format: cell-based. The method, boiled down:
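Dual-luciferase reporter read-out in A549-CTGF cells after 24 h culture with compound. Firefly luciferase is expressed relative to DMSO-treated cells, set as 1. Screening used 10 µM. Values are mean ± SEM of three independent experiments.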
As for `CN1C(=O)c2sccc2N(C)c2nc(Nc3ccc(S(N)(=O)=O)cc3)ncc21`, the inhibition result is “Dose-dependent effect”.

The next assay relates to A549. The assay can be described thus: Inhibition of hippo signalling protein in human A549 cells assessed as increase in CTGF mRNA expression level at 10 uM incubated for 24 hrs by qRT-PCR analysis. Format: cell-based. An outline of the steps: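 A549-CTGF cells were exposed to compound or 0.1% DMSO for 24 h before total RNA extraction. Endogenous CTGF mRNA was quantified by real-time PCR. Data were mean ± SEM (n=4) and compared by Student's t-test.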
With `CN1C(=O)c2sccc2N(C)c2nc(Nc3ccc(S(N)(=O)=O)cc3)ncc21`, the inhibition entry was “Active”.

The target of a further assay is Transcriptional coactivator YAP1 (Homo sapiens) (UniProt P46937). The assay can be described thus: Induction of YAP nuclear translocation in human A549 cells at 10 uM incubated for 8 hrs by immunofluorescence based confocal microscopy. Format: cell-based. An outline of the steps:
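A549-CTGF reporter cells were treated for 8 h at 10 µM, with 0.1% DMSO as vehicle control. Cells were then fixed, permeabilized and probed with anti-YAP antibody. DAPI stained the nuclei, and YAP localization was imaged by immunofluorescence.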
For `CN1C(=O)c2sccc2N(C)c2nc(Nc3ccc(S(N)(=O)=O)cc3)ncc21`, the result was Active.

Another assay deals with A549. The assay can be described thus: Inhibition of hippo signalling protein in human A549 cells cotransfected with CTGF promoter-driven firefly luciferase and CMV promoter-driven renilla luciferase gene assessed as increase in CTGF expression at 10 uM incubated for 24 hrs by dual-luciferase gene assay relative to control.
Take `COc1cccc([C@H](C)n2nnc3cnc4ccc(-c5cnc6[nH]ccc6c5)cc4c32)c1`: the fold change (FC) turned out to be 3.13. Still for that read-out and setting: under `C[C@@H](c1ccccc1)n1nnc2cnc3ccc(-c4ccc5[nH]ccc5c4)cc3c21` stands 4.6. In the case of `COc1cccc([C@@H](C)n2nnc3cnc4ccc(-c5cnc6[nH]ccc6c5)cc4c32)c1`, the fold change (FC) stood at 2.22.

In the case of `C[C@@H](c1ccccc1)n1nnc2cnc3ccc(-c4cnc(N)nc4)cc3c21`, the fold change (FC) turned out to be 3.49.

`CN1C(=O)c2sccc2N(C)c2nc(Nc3ccc(S(N)(=O)=O)cc3)ncc21`: the fold change (FC) was 4.92. The same measure, in the same setting: under `C[C@@H](c1ccccc1)n1nnc2cnc3ccc(-c4ccc(C#N)nc4)cc3c21` stands 1.94; under `C[C@@H](c1ccccc1)n1nnc2cnc3ccc(-c4ccc(N)cc4)cc3c21`, 2.24. Same read-out and setting: under `C[C@@H](c1ccccc1)n1nnc2cnc3ccc(-c4ccc(N)c(Cl)c4)cc3c21` stands 1.73; under `C[C@@H](c1ccccc1)n1nnc2cnc3ccc(-c4ccccc4)cc3c21`, 1.43. In the case of `Fc1ccc(-n2nnc3cnc4ccc(-c5cnc6[nH]ccc6c5)cc4c32)cc1`, the fold change (FC) turned out to be 3.44. Same read-out and setting: under `COc1ccc(-c2ccc3ncc4nnn([C@@H](C)c5ccccc5)c4c3c2)cn1` stands 0.996; under `C[C@@H](c1ccccc1)n1nnc2cnc3ccc(-c4ccc(N(C)C)nc4)cc3c21`, 1.19; under `CC[C@H](c1ccccc1)n1nnc2cnc3ccc(-c4cnc5[nH]ccc5c4)cc3c21`, 3.72. Same read-out and setting: under `C[C@H](c1ccccc1)n1nnc2cnc3ccc(-c4cnc5[nH]ccc5c4)cc3c21` stands 8.1; under `C[C@@H](c1cccc(F)c1)n1nnc2cnc3ccc(-c4cnc5[nH]ccc5c4)cc3c21`, 4.91; under `C[C@@H](c1ccccc1)n1nnc2cnc3ccc(-c4ccc(Cl)nc4)cc3c21`, 1.24. Regarding `Cn1nnc2cnc3ccc(-c4cnc5[nH]ccc5c4)cc3c21`, the fold change (FC) came out at 0.55. On the same count and under the same terms, under `C[C@@H](c1ccccc1)n1nnc2cnc3ccc(-c4c[nH]c5ncccc45)cc3c21` stands 1.11; under `C[C@H](c1ccc(F)cc1)n1nnc2cnc3ccc(-c4cnc5[nH]ccc5c4)cc3c21`, 4.92; under `C[C@@H](c1ccccc1)n1nnc2cnc3ccc(-c4ccc(N5CCOCC5)nc4)cc3c21`, 1.06.

As to `C[C@@H](c1ccccc1)n1nnc2cnc3ccc(-c4ccc(N)nc4)cc3c21`, the fold change (FC) stood at 9.09. Same read-out and setting: under `Fc1ccc(Cn2nnc3cnc4ccc(-c5cnc6[nH]ccc6c5)cc4c32)cc1` stands 3.87; under `C[C@@H](c1ccccc1)n1nnc2cnc3ccc(-c4ccnc5[nH]ccc45)cc3c21`, 0.549. Still for that read-out and setting: under `C[C@H](c1cccc(F)c1)n1nnc2cnc3ccc(-c4cnc5[nH]ccc5c4)cc3c21` stands 2.1; under `CC[C@@H](c1ccccc1)n1nnc2cnc3ccc(-c4cnc5[nH]ccc5c4)cc3c21`, 8.06.

In the case of `C[C@@H](c1ccccc1)n1nnc2cnc3ccc(-c4ccnc(N)c4)cc3c21`, the fold change (FC) was 2.01. Still for that read-out and setting: under `CC(C)n1nnc2cnc3ccc(-c4cnc5[nH]ccc5c4)cc3c21` stands 3.38. In the case of `C[C@@H](c1ccc(F)cc1)n1nnc2cnc3ccc(-c4cnc5[nH]ccc5c4)cc3c21`, the fold change (FC) was 6.51.
